From ChEMBL document CHEMBL2046350, “Bahamaolides A and B, antifungal polyene polyol macrolides from the marine actinomycete Streptomyces sp” (J Nat Prod, 2012) come the findings set out here.

In one assay the test system is MDA-MB-231. Put plainly: Cytotoxicity against human MDA-MB-231 cells at 100 ug/ml. The class given is functional, cell-based.
In the next assay the test system is Trichophyton rubrum. Put plainly: Antifungal activity against Trichophyton rubrum IFO 9185 after 48 to 72 hrs. The class given is functional. The essentials:
(§1)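 Candida albicans grown in YPD (1% yeast extract, 2% peptone, 2% dextrose) 48 h at 28 °C, harvested, washed twice with water; moulds grown on potato dextrose agar 2 weeks at 28 °C, spores washed and resuspended in PDB. Broth microdilution in PDB (10⁴ cells/mL) with compound added in 5% DMSO (0.5% DMSO solvent control); 28 °C, 48–72 h; MIC = lowest concentration inhibiting growth.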

Another assay has as its system Aspergillus fumigatus. Put plainly: Antifungal activity against Aspergillus fumigatus HIC 6094 after 48 to 72 hrs. The class given is functional. The essentials: as §1
For a further assay, the system named is Salmonella typhimurium. The assay is described as follows: Antibacterial activity against Salmonella typhimurium ATCC 14028. The class given is functional, organism-based. To be noted: Salmonella enterica subsp. enterica serovar Typhimurium.
The subject of a further assay is Proteus vulgaris. The assay is described as follows: Antibacterial activity against Proteus vulgaris ATCC 3851. The format is functional, organism-based.
A further assay deals with Staphylococcus aureus. Put plainly: Antibacterial activity against Staphylococcus aureus ATCC 6538p. The format is functional, organism-based.
The test system of assay [1] is Candida albicans. The assay is described as follows: Antifungal activity against Candida albicans ATCC 10231 after 48 to 72 hrs. The class given is functional. The essentials: as §1
Assay [2] has as its system Trichophyton mentagrophytes. Put plainly: Antifungal activity against Trichophyton mentagrophytes IFO4 0996 after 48 to 72 hrs. The format is functional. The method in brief: as §1
For the next assay, the system named is Escherichia coli. The assay is described as follows: Antibacterial activity against Escherichia coli ATCC 35270. The format is functional, organism-based.
The test system of the next assay is A549. The assay is described as follows: Cytotoxicity against human A549 cells at 100 ug/ml. The format is functional, cell-based.
Assay [3] is described as follows: Inhibition of candida albicans ICL assessed as formation of glyoxylate phenylhydrazone after 30 mins by Dixon and Kornberg's method.
A further assay concerns Micrococcus luteus. Put plainly: Antibacterial activity against Micrococcus luteus IFO 12708. The format is functional, organism-based.
For a further assay, the system named is Bacillus subtilis. The assay is described as follows: Antibacterial activity against Bacillus subtilis ATCC 6633. The class given is functional, organism-based.
Another assay has as its system SK-HEP1. The assay is described as follows: Cytotoxicity against human SKHEP1 cells at 100 ug/ml. The format is functional, cell-based.
The next assay deals with HCT-116. The assay is described as follows: Cytotoxicity against human HCT116 cells at 100 ug/ml. The format is functional, cell-based.
The subject of assay [4] is Candida albicans. Put plainly: Inhibition of candida albicans ICL assessed as formation of glyoxylate phenylhydrazone at 100 ug/ml after 30 mins by Dixon and Kornberg's method.

Molecules are shown by their SMILES. pIC50: −log10 of the molar value. ≈ marks a conversion by molar mass, not a printed value. Calls of active or inactive are those of the source. The calls are words filed in the database; no cut-off is given here.

A word on the pIC50: it is −log10 of the IC50, conventionally taken in molar units. As to `CC(C)[C@@H]1OC(=O)/C=C/C=C/C=C/C=C/C=C/C=C\C[C@@H](O)C[C@H](O)C[C@H](O)C[C@H](O)C[C@@H](O)C[C@H](O)C[C@@H](O)C[C@@H](O)C[C@@H](O)CC[C@@H]1C` [BAHAMAOLIDE B], the outcome with MDA-MB-231, in the assay with Trichophyton rubrum, in the assay with Aspergillus fumigatus, with Salmonella typhimurium, in the assay on Proteus vulgaris and in the assay with Staphylococcus aureus was inactive. Further, the result (in the assay on Candida albicans [1]; in assay [2]; in the assay on Escherichia coli; in the assay on A549; with Micrococcus luteus; with Bacillus subtilis) was inactive. Moreover, the result with SK-HEP1 and in the assay on HCT-116 was inactive. In addition, the pIC50 in assay [3] was 3.90.
What is called MIC is the lowest concentration that inhibits growth of the organism. A higher MIC goes with a need for much substance. `CC(C)[C@@H]1OC(=O)/C=C/C=C/C=C/C=C/C=C/C=C/C[C@@H](O)C[C@H](O)C[C@H](O)C[C@H](O)C[C@@H](O)C[C@H](O)C[C@@H](O)C[C@@H](O)C[C@@H](O)CC[C@@H]1C` [BAHAMAOLIDE A]: the result in the assay on MDA-MB-231, with Salmonella typhimurium, in the assay on Proteus vulgaris, with Staphylococcus aureus, with Escherichia coli and in the assay on A549 was inactive. Further, the outcome with Micrococcus luteus, with Bacillus subtilis, in the assay on SK-HEP1 and in the assay with HCT-116 was inactive. For the same molecule, the MIC (with Trichophyton rubrum; against Aspergillus fumigatus; against Candida albicans [1]; in [2]) was 12.5 µg/mL (≈ 17.6 µM) throughout. Also, the pIC50 in [3] is 4.97.
Regarding `C[C@@H]1[C@H](O)[C@@H](C)/C=C/C=C/C=C/C=C/C=C/C=C/C=C/[C@H](O[C@@H]2O[C@H](C)[C@@H](O)[C@H](N)[C@@H]2O)C[C@@H]2O[C@](O)(C[C@@H](O)C[C@@H](O)[C@H](O)CC[C@@H](O)C[C@@H](O)CC(=O)O[C@H]1C)C[C@H](O)[C@H]2C(=O)O`, the inhibition entry in the assay on Candida albicans [4] was “inactive”.
